# Source: ChEMBL document CHEMBL1275434, “In vitro evaluation of CBR-2092, a novel rifamycin-quinolone hybrid antibiotic: studies of the mode of action in Staphylococcus aureus” (Antimicrob Agents Chemother, 2008)
# Calls of active or inactive are those of the source. No cut-off for these calls is given here.
# How the values were obtained:
# [1] = tested on: Staphylococcus aureus; test: Antimicrobial activity against Staphylococcus aureus CB1881 harboring rpoB R484H mutant gene and L520 deficient gyrA gene by broth microdilution method; assay type: functional
# Outline: (§1)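 CLSI broth microdilution MIC in MHII broth with 0.002% (vol/vol) polysorbate 80. Isolates came from daily stepwise broth passage at sub-MIC drug (MHII without polysorbate 80, 10^6 CFU/ml inoculum, 20–24 h shaking at 37°C), were purified drug-free, and were sequenced at target loci.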
# [2] = tested on: Staphylococcus aureus; test: Antimicrobial activity against Staphylococcus aureus CB1882 harboring rpoB R484H mutant gene, L520 deficient gyrA gene and R236 duplicated parC gene by agar dilution method; assay type: functional
# Outline: (§2)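 CLSI agar dilution MIC on MHII base medium against stepwise-passage isolates; passage was in MHII broth without polysorbate 80, daily at 37°C.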
# [3] = tested on: Staphylococcus aureus; test: Antimicrobial activity against Staphylococcus aureus CB1883 harboring rpoB R484H mutant gene, L520 deficient gyrA gene, gyrA S84L mutant gene and R236 duplicated par C gene by broth microdilution method; assay type: functional; outline: as §1
# [4] = tested on: Staphylococcus aureus; test: Antimicrobial activity against Staphylococcus aureus CB1883 harboring rpoB R484H mutant gene, L520 deficient gyrA gene, gyrA S84L mutant gene and R236 duplicated par C gene; assay type: functional
# [5] = tested on: Staphylococcus aureus; test: Antimicrobial activity against Staphylococcus aureus CB1884 harboring rpoB R484H mutant gene, L520 deficient gyrA gene, gyrA S84L mutant gene, R236 duplicated par C gene and parC H103Y mutant gene by agar dilution method; assay type: functional; outline: as §2
# [6] = tested on: Staphylococcus aureus; test: Antimicrobial activity against Staphylococcus aureus CB814 harboring gyrA […] and parc S80F mutant genes by broth microdilution method; assay type: functional
# Outline: (§3)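 CLSI broth microdilution MIC in cation-adjusted Mueller-Hinton (MHII) broth supplemented with 0.002% (vol/vol) polysorbate 80, included to limit compound loss to plastic surfaces.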
# [7] = tested on: Staphylococcus aureus; test: Antimicrobial activity against Staphylococcus aureus CB1952 harboring rpoB S486L, gyrA […], gyrA E88Q, gyrA G532S, parC S80F, parC E84L mutant genes selected after CBR-2092 exposure for 21 days by broth microdilution method; assay type: functional; settings: CB1952, 504 h
# Outline: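 CLSI broth microdilution MIC in MHII with 0.002% polysorbate 80 against strains from 20–21 days of stepwise passage of rifamycin- and/or quinolone-resistant parents; CBR-2092 passages used MHII with 0.002% polysorbate 80.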
# [8] = tested on: Staphylococcus aureus; test: Activity at Staphylococcus aureus wild-type GyrA
# Outline: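 Recombinant S. aureus gyrase (wild-type GyrA with His-tagged GyrB; 250 U per μg). SDS/proteinase K stop. Gel quantitation of linear cleavage product gave CC50, the mean of two or more assays.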
# [9] = tested on: DNA gyrase subunit A (Staphylococcus aureus), P20831 [S84L]; test: Activity at Staphylococcus aureus wild-type GyrA S84L mutant
# [10] = tested on: Staphylococcus aureus; test: Antimicrobial activity against Staphylococcus aureus CB808 harboring quinolone-resistant parC S80F mutant gene by broth microdilution method; assay type: functional; outline: as §3
# [11] = tested on: Staphylococcus aureus; test: Antimicrobial activity against Staphylococcus aureus CB370 harboring rifampin-resistant rpoB H481Y mutant gene by broth microdilution method; assay type: functional; outline: as §3
# [12] = tested on: Staphylococcus aureus; test: Inhibition of cell wall synthesis in Staphylococcus aureus CB190 assessed as decrease in [2,3-3H]D-alanine incorporation at 0.5 ug/ml; assay type: functional, organism-based
# [13] = tested on: Staphylococcus aureus; test: Inhibition of cell wall synthesis in rifamycin-resistant Staphylococcus aureus CB370 harboring rpoB H481Y mutant gene assessed as decrease in [2,3-3H]D-alanine incorporation at 0.5 ug/ml; assay type: functional, organism-based
# Outline: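 Time-course radiolabel incorporation in S. aureus cultures with test agent. Precursors: [methyl-3H]thymidine (DNA), [5,6-3H]uridine (RNA), L-[3,4,5-3H]leucine (protein), [2,3-3H]D-alanine (cell wall). At each time point, incorporation with agent is expressed relative to the DMSO-treated control culture as percent incorporation. Time-zero incorporation is set to 100%.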
# [14] = tested on: Staphylococcus aureus; test: Inhibition of cell wall synthesis in quinolone-resistant Staphylococcus aureus CB814 harboring gyrA S84L and parC S80F mutant genes assessed as decrease in [2,3-3H]D-alanine incorporation at 0.5 ug/ml; assay type: functional, organism-based
# Outline: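 Macromolecular synthesis time course in S. aureus, measuring incorporation of [methyl-3H]thymidine (DNA), [5,6-3H]uridine (RNA) or [2,3-3H]D-alanine (cell wall). At each time point, incorporation is expressed as percent of the DMSO-treated control culture. Incorporation at time zero is set to 100%.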
# [15] = tested on: Staphylococcus aureus; test: Antimicrobial activity against rifampin-sensitive Staphylococcus aureus CB190 harboring rpoB Q468K mutant gene by broth microdilution method; assay type: functional; outline: as §3
# [16] = tested on: Staphylococcus aureus; test: Antimicrobial activity against rifampin-sensitive Staphylococcus aureus CB190 harboring rpo BH481D mutant gene by broth microdilution method; assay type: functional; outline: as §3
# [17] = tested on: Staphylococcus aureus; test: Antimicrobial activity against rifampin-sensitive Staphylococcus aureus CB190 harboring rpoB A477V mutant gene by broth microdilution method; assay type: functional; outline: as §3
# [18] = tested on: Staphylococcus aureus; test: Antimicrobial activity against Staphylococcus aureus CB1522 harboring by broth microdilution method; assay type: functional
# [19] = tested on: Staphylococcus aureus; test: Antimicrobial activity against Staphylococcus aureus CB1421 harboring rpoB H481Y, parC S80F and gyrA S84L mutant genes selected after 0.18 ug/ml drug exposure by broth microdilution method; assay type: functional
# Outline: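 CLSI broth microdilution MIC in cation-adjusted Mueller-Hinton (MHII) broth with 0.002% (vol/vol) polysorbate 80. Single-step mutants were selected on agar […], purified by drug-free passage, their phenotype re-verified, and resistance loci sequenced.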
# [20] = tested on: Staphylococcus aureus; test: Antimicrobial activity against Staphylococcus aureus CB1333 harboring rpoB H481Y, parC S80F and parE L517F mutant genes selected after 0.8 ug/ml drug exposure by broth microdilution method; assay type: functional
# [21] = tested on: Staphylococcus aureus; test: Antimicrobial activity against Staphylococcus aureus CB1335 harboring rpoB H481Y, parC S80F, parE E474Q and gyrA S84L mutant genes selected after 0.8 ug/ml drug exposure by broth microdilution method; assay type: functional
# [22] = tested on: Staphylococcus aureus; test: Antimicrobial activity against Staphylococcus aureus CB1353 harboring rpoB H481Y, parC S80F, parE V458G and gyrA S84L mutant genes selected after 0.53 ug/ml drug exposure by broth microdilution method; assay type: functional
# [23] = tested on: Staphylococcus aureus; test: Antimicrobial activity against wild-type Staphylococcus aureus CB190 by broth microdilution method; assay type: functional; outline: as §3
# [24] = tested on: Staphylococcus aureus; test: Antimicrobial activity against Staphylococcus aureus CB815 harboring rpoB H481Y, gyrA S84L and parC S80F mutant genes by broth microdilution method
# [25] = tested on: Staphylococcus aureus; test: Antimicrobial activity against Staphylococcus aureus CB1417 harboring rpoB H481Y and gyrA G532V mutant genes selected after 0.1 ug/ml drug exposure by broth microdilution method
# [26] = tested on: Staphylococcus aureus; test: Antimicrobial activity against Staphylococcus aureus CB1947 harboring rpoB H481Y, gyrA S84L, E697 deficient gyrA, parC G167V mutant genes selected after CBR-2092 exposure for 20 days by agar dilution method; settings: CB1947, 480 h
# [27] = tested on: Staphylococcus aureus; test: Antimicrobial activity against Staphylococcus aureus CB1947 harboring rpoB H481Y, gyrA S84L, E697 deficient gyrA, parC G167V mutant genes selected after CBR-2092 exposure for 20 days by broth microdilution method; settings: CB1947, 480 h
smiles,measurement,setting,value
CO[C@H]1/C=C/O[C@@]2(C)Oc3c(C)c(O)c4c(O)c(c(/C=N/N5CCC(N(C)C6([C@@H]7CCN(c8c(F)cn9c(=O)c(C(=O)O)cc(C%10CC%10)c9c8C)C7)CC6)CC5)c(O)c4c3C2=O)NC(=O)/C(C)=C\C=C\[C@H](C)[C@H](O)[C@@H](C)[C@@H](O)[C@@H](C)[C@H](OC(C)=O)[C@@H]1C,MIC,[1],0.5 µg/mL
same,MIC,[2],0.5 µg/mL
same,MIC,[3],8 µg/mL
same,Time,[4],47 min
same,MIC,[5],4 µg/mL
same,MIC,[6],0.015 µg/mL
same,MIC,[7],31 µg/mL
same,CC50,[8],1500 nM
same,CC50,[9],> 150000 nM
same,MIC,[10],0.015 µg/mL
same,MIC,[11],0.12 µg/mL
same,Activity,[12],Active
same,Activity,[13],Active
same,Activity,[14],Active
same,MIC,[15],0.5 µg/mL
same,MIC,[16],0.25 µg/mL
same,MIC,[17],0.12 µg/mL
same,MIC,[18],0.25 µg/mL
same,MIC,[19],1 µg/mL
same,MIC,[20],16 µg/mL
same,MIC,[21],> 16 µg/mL
same,MIC,[22],16 µg/mL
same,MIC,[23],0.015 µg/mL
same,MIC,[24],2 µg/mL
same,MIC,[25],0.5 µg/mL
same,MIC,[26],1 µg/mL
same,MIC,[27],4 µg/mL
